# Results from ChEMBL document CHEMBL1140150, “Identification of a nonbasic, nitrile-containing cathepsin K inhibitor (MK-1256) that is efficacious in a monkey model of osteoporosis” (J Med Chem, 2008).
# Experiments:
# [1] = Selectivity for rabbit cathepsin K over human cathepsin B
# Procedure, shortened: (§1)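 Counterscreens used human Cat B and Cat S. Selectivity is expressed against humanized rabbit Cat K.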
# Cathepsin K = molecular target: T1, Cathepsin K (Oryctolagus cuniculus, UniProt P43236); assay: Inhibition of rabbit cathepsin K
# T1 sequence (P43236 whole entry): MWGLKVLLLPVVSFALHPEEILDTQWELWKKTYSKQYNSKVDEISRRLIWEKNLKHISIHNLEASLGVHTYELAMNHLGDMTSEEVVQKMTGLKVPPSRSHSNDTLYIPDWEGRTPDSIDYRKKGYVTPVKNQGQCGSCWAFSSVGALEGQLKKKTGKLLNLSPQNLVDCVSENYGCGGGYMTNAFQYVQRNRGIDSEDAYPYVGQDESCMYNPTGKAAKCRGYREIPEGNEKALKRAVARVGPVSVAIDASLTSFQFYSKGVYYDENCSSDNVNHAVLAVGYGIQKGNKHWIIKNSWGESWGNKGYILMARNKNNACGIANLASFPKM
# [2] = Inhibition of bone resorption in rhesus monkey bone; assay type: functional, tissue-based, Macaca mulatta, Bone element
# Rhesus monkey [3] = assay: Inhibition of bone resorption in ovariectomized monkey model of osteoporosis assessed as reduction of urinary-N-telopeptide fragment level at 1 mg/kg, po qd for 1 week; assay type: functional, Macaca mulatta, Urine; design: scale not given: the % may be the effect or the level left
# Procedure, shortened: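 Adult ovariectomized rhesus monkeys given drug or vehicle orally once daily at 1 mpk for 1 week. Bone resorption was followed by urinary N-telopeptide (NTx) normalized to creatinine (nM/mM), and the value is the mean reduction versus vehicle-treated animals.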
# [4] = Selectivity for rabbit cathepsin K over human cathepsin S; procedure, shortened: as §1
# [5] = Oral bioavailability in dog at 5 mL/kg; assay type: ADME, organism-based, Canis lupus familiaris; details: in vivo
# Procedure, shortened: (§2)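 Oral suspensions were given to overnight-fasted animals in the morning, at 10 mL/kg in rats, 5 mL/kg in dogs and 1 mL/kg in monkeys. Intravenous dosing was 1 mL/kg in all species. Plasma was sampled at intervals and analyzed by LC-MS after protein precipitation with 1.5 volumes acetonitrile and centrifugation.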
# Rhesus monkey [6] = assay: Volume of distribution in rhesus monkey at 1 mL/kg, po; assay type: ADME, organism-based, Macaca mulatta; details: in vivo; procedure, shortened: as §2
# [7] = Inhibition of humanized rabbit cathepsin K Tyr61Asp and Val157Leu mutant; design: species or system Homo sapiens
# [8] = Clearance in dog at 5 mL/kg, po; assay type: ADME, organism-based, Canis lupus familiaris; details: in vivo; procedure, shortened: as §2
# Canis familiaris = assay: Volume of distribution in dog at 5 mL/kg, po; assay type: ADME, organism-based, Canis lupus familiaris; details: in vivo; procedure, shortened: as §2
# Rattus norvegicus [9] = assay: Metabolic stability in po dosed rat assessed as (1R,2R)-5,5-dichloro-N-(1-cyanocyclopropyl)-2-(4-(4-(methylsulfonyl)phenyl)-1H-pyrazol-3-yl)cyclohexanecarboxamide level after 96 hrs; assay type: ADME, organism-based; details: in vivo
# [10] = Metabolic stability in po dosed rat feces assessed as drug recovery after 96 hrs; assay type: ADME, organism-based; details: faeces, read-out: Stability
# Procedure, shortened: (§3)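 Radiolabeled compound was given orally to bile-cannulated rats. Radioactivity was recovered from bile, urine and feces over 96 h and expressed as percent of dosed radioactivity.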
# [11] = Metabolic stability in po dosed rat urine assessed as drug recovery after 96 hrs; assay type: ADME, organism-based; details: read-out: Stability; procedure, shortened: as §3
# [12] = AUC in ovariectomized monkey model of osteoporosis at 1 mg/kg, po qd for 1 week; assay type: ADME, organism-based, Macaca mulatta; design: dose 1 mg/kg, route oral; details: female, rhesus monkey, in vivo
# Procedure, shortened: (§4)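 Adult ovariectomized rhesus monkeys dosed orally once daily at 1 mpk for 1 week, dosing volume 1 mL/kg, fasted overnight before morning dosing. Plasma drug levels were taken on the final day of dosing and analyzed by LC-MS after protein precipitation with 1.5 volumes acetonitrile and centrifugation.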
# [13] = Selectivity for rabbit cathepsin K over human cathepsin V
# [14] = Selectivity for rabbit cathepsin K over human cathepsin C
# [15] = Half life in rat at 10 mL/kg, po; assay type: ADME, organism-based; details: in vivo; procedure, shortened: as §2
# [16] = Tmax in ovariectomized monkey model of osteoporosis at 1 mg/kg, po qd for 1 week; assay type: ADME, organism-based, Macaca mulatta; design: dose 1 mg/kg, route oral; details: female, rhesus monkey, in vivo; procedure, shortened: as §4
# Rattus norvegicus [17] = assay: Volume of distribution in rat at 10 mL/kg, po; assay type: ADME, organism-based; details: in vivo; procedure, shortened: as §2
# [18] = Metabolic stability in po dosed rat bile assessed as drug recovery after 96 hrs; assay type: ADME, organism-based; details: read-out: Stability; procedure, shortened: as §3
# [19] = Selectivity for rabbit cathepsin K over human cathepsin F
# [20] = Half life in dog at 5 mL/kg, po; assay type: ADME, organism-based, Canis lupus familiaris; details: in vivo; procedure, shortened: as §2
# [21] = Oral bioavailability in rhesus monkey at 1 mL/kg; assay type: ADME, organism-based, Macaca mulatta; details: in vivo; procedure, shortened: as §2
# [22] = Clearance in rhesus monkey at 1 mL/kg, po; assay type: ADME, organism-based, Macaca mulatta; details: in vivo; procedure, shortened: as §2
# [23] = Bone resorption shift, ratio of IC50 for inhibition of bone resorption in rabbit bone to IC50 for rabbit cathepsin K; assay type: functional, Oryctolagus cuniculus
# Procedure, shortened: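 Bone resorption shift is the rabbit bone resorption IC50 divided by the rabbit Cat K IC50.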
# [24] = Drug level in ovariectomized monkey model of osteoporosis at 1 mg/kg, po qd for 1 week measured after 24 hrs of last dose; assay type: ADME, organism-based, Macaca mulatta; design: dose 1 mg/kg, route oral; details: female, rhesus monkey, in vivo, read-out: Drug uptake; procedure, shortened: as §4
# [25] = Selectivity for rabbit cathepsin K over human cathepsin H
# [26] = Metabolic stability in po dosed rat assessed as drug recovery after 96 hrs; assay type: ADME, organism-based; details: in vivo; procedure, shortened: as §3
# Rhesus monkey [27] = assay: Inhibition of bone resorption in ovariectomized monkey model of osteoporosis assessed as reduction of urinary-N-telopeptide fragment level at 1 mg/kg administered once daily; design: scale not given: the % may be the effect or the level left
# [28] = Inhibition of bone resorption in rabbit bone; assay type: functional, tissue-based, Oryctolagus cuniculus, Bone element
# [29] = Selectivity for rabbit cathepsin K over human cathepsin Z
# [30] = Oral bioavailability in rat at 10 mL/kg; assay type: ADME, organism-based; details: in vivo; procedure, shortened: as §2
# Homo sapiens = organism: Homo sapiens; assay: Inhibition of humanized rabbit cathepsin K Tyr61Asp and Val157Leu mutant in presence of 0.2 uM citrate buffer at 0.12 uM
# Procedure, shortened: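 Reversibility test: a 1:1 mixture of humanized rabbit Cat K and inhibitor (0.12 µM) was preincubated 15 min, then diluted 500-fold into substrate-containing buffer (0.2 µM citrate). Recovery of enzyme activity was followed over time against a control incubation, giving a recovery half-time.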
# [31] = Half life in rhesus monkey at 1 mL/kg, po; assay type: ADME, organism-based, Macaca mulatta; details: in vivo; procedure, shortened: as §2
# [32] = Cmax in ovariectomized monkey model of osteoporosis at 1 mg/kg, po qd for 1 week; assay type: ADME, organism-based, Macaca mulatta; design: dose 1 mg/kg, route oral; details: female, rhesus monkey, in vivo; procedure, shortened: as §4
# [33] = Clearance in rat at 10 mL/kg, po; assay type: ADME, organism-based; details: in vivo; procedure, shortened: as §2
# [34] = Protein binding in human plasma by ultracentrifugation; assay type: ADME, cell-free; details: read-out: PPB (converted)
# [35] = Protein binding in rat plasma by ultracentrifugation; assay type: ADME, cell-free; details: read-out: PPB (converted)
# [36] = Protein binding in rabbit plasma by ultracentrifugation; assay type: ADME, cell-free, Oryctolagus cuniculus; details: read-out: PPB (converted)
SMILES,Selectivity ratio [1],IC50 (Cathepsin K) [nM],Selectivity ratio [4],bioavailability [5] [%],IC50 [7] [nM],CL/F [8] [mL/min/kg],Vdss (Canis familiaris) [L/kg],Selectivity ratio [13],Selectivity ratio [14],half-life [15] [h],Vdss (Rattus norvegicus [17]) [L/kg],Selectivity ratio [19],half-life [20] [h],Ratio IC50 [23],Selectivity ratio [25],IC50 [28] [nM],Selectivity ratio [29],bioavailability [30] [%],CL/F [33] [mL/min/kg],also measured
CS(=O)(=O)c1ccc(-c2cn(CC(F)(F)F)nc2[C@@H]2CCC(Cl)(Cl)C[C@H]2C(=O)NC2(C#N)CC2)cc1,> 16000,6.1,4300,60,0.62,1.4,2.1,1100,6000,4.4,2.8,110,34,8,> 140000,50,1700,105,7.8,IC50 [2]: 2 nM; Activity (Rhesus monkey [3]): 72%; Vdss (Rhesus monkey [6]): 3.4 L/kg; Activity (Rattus norvegicus [9]): 0.1%; dose excreted at 96 h [10]: 58%; dose excreted at 96 h [11]: 18%; AUC at 168 h [12]: 4.2 µM·h; Tmax [16]: 4 h; dose excreted at 96 h [18]: 16%; bioavailability [21]: 104%; CL/F [22]: 5 mL/min/kg; concentration at 24 h [24]: 80 nM; dose excreted at 96 h [26]: 92%; Activity (Rhesus monkey [27]): 76%; inhibition (Homo sapiens): > 99%; half-life [31]: 13 h; Cmax [32]: 400 nM
Cn1cc(-c2ccc(S(C)(=O)=O)cc2)c([C@@H]2CCC(F)(F)C[C@H]2C(=O)NC2(C#N)CC2)n1,4400,4.5,1200,–,0.81,–,–,–,–,–,–,–,–,8,–,35,–,–,–,–
CSc1ccc(-c2ccccc2[C@@H]2CCC(F)(F)C[C@H]2C(=O)NCC#N)cc1,> 36000,–,940,–,0.28,–,–,–,–,–,–,–,–,53,–,16,–,–,–,fraction unbound [34]: 0.15; fraction unbound [35]: 0.15; fraction unbound [36]: 0.15
CSc1ccc(-c2cn(C)nc2[C@@H]2CCC(F)(F)C[C@H]2C(=O)NCC#N)cc1 (racemic),9500,0.41,490,–,0.37,–,–,–,–,–,–,–,–,100,–,41,–,–,–,–
CS(=O)(=O)c1ccc(-c2cn(CC(F)(F)F)nc2[C@@H]2CCC(F)(F)C[C@H]2C(=O)NC2(C#N)CC2)cc1,> 14000,9.3,7100,31,0.69,1.8,1.2,1100,6000,4.4,3.2,110,7.8,6,> 140000,51,1700,25,14,–
CS(=O)(=O)c1ccc(-c2c[nH]nc2[C@@H]2CCC(F)(F)C[C@H]2C(=O)NC2(C#N)CC2)cc1,2900,18.6,2300,–,1.8,–,–,–,–,–,–,–,–,7,–,120,–,–,–,–
